Assay results collected from several papers.
Compare with care: the assays were run in different laboratories.
Target: Serine/threonine-protein kinase PAK 5 (PAK5, Homo sapiens, UniProt Q9P286)

Structure (SMILES) | effect on | mode | technique | concentration | endpoint | result
Nc1ncc(-c2nc(N3CCOCC3)nc(N3CCOCC3)n2)c(C(F)F)n1 | binding |  | competition with immobilised ligand | 10 µM | remaining binding | 52%
COc1ncccc1-c1cnn2ccc(N3CCN(C(=O)OC(C)C)CC3)nc12 | binding |  | competition with immobilised ligand | 1 µM | remaining binding | 100%
O=c1[nH]c2ccccc2n1C1CCN(Cc2ccc(-c3[nH]c4cc5ncnc5cc4nc3-c3ccccc3)cc2)CC1 | cell-free assay |  |  | 0.5 µM | remaining signal | 110%
Cn1cc(-c2cccc(N3CCc4c(sc5c4CC(C)(C)C5)C3=O)c2CO)cc(Nc2ccncn2)c1=O | enzyme activity | inhibitor |  | 1 µM | inhibition | 4%
C#Cc1n[nH]c2c(-c3cn(C(C)c4ccccn4)c(=O)[nH]c3=O)cc(F)cc12 (stereo not shown) | enzyme activity | inhibitor |  | 1 µM | inhibition | -3.8%
N#CC1(c2ccccn2)CCN(Cc2cc(C(=O)O)c(=O)n3ccccc23)CC1 | cell-free assay |  | competition with immobilised ligand | 1 µM | remaining binding | 96%
Cc1nn(C)cc1-c1nc2c(N3CCN(Cc4ccc(Cl)cc4)CC3)c(Cl)cnc2[nH]1 | binding |  | competition with immobilised ligand | 1 µM | remaining binding | 83%
Cn1cncc1[C@@](O)(COc1ccc(C#N)cc1-c1ccc(OC(F)(F)F)cc1)c1ccc(C#N)cc1 | cell-free assay |  | competition with immobilised ligand | 1 µM | remaining binding | 100%
Cn1cc(-c2cc(F)cc(N3CCn4c(cc5c4CCCC5)C3=O)c2CO)cc(Nc2ccc(N3CCN(C4COC4)CC3)cn2)c1=O | enzyme activity | inhibitor |  | 0.1 µM | inhibition | 10%
COc1cc(Nc2ncc(F)c(Nc3ccc4c(n3)NC(=O)C(C)(C)O4)n2)cc(OC)c1OC | binding |  |  | 10 µM | inhibition | 100%
